Measured values from ChEMBL document CHEMBL3616466, “Pyrazolo[3,4-h]quinolines promising photosensitizing agents in the treatment of cancer” (Eur J Med Chem, 2015).
The source made the active and inactive calls. The rule behind the calls is not given here.

Tests used:
LoVo [1] = experiment: Ratio of angelicin GI50 to compound GI50 for human LoVo cells assessed as growth inhibition at 3.75 J/cm'2 irradiation for 30 mins followed by drug treated for 72 hrs by MTT assay; assay type: functional
Procedure, shortened: (§1)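 Cells were pre-incubated 30 min at 37 °C with drug in HBSS, irradiated, then drug replaced with medium. Ratio is angelicin GI50 divided by compound GI50.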

LoVo [2] = experiment: Cytotoxicity against human LoVo cells assessed as growth inhibition after 72 hrs by MTT assay; assay type: functional
Procedure, shortened: (§2)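 Cells (5 × 10³ per well) pre-incubated 24 h at 37 °C, 5% CO₂, then exposed in the dark to serial concentrations diluted from DMSO stock into complete medium for 72 h at 37 °C. Viability read by MTT; GI50 derived. LoVo in Ham's F-12, MCF-7 and A-549 in DMEM, all with 10% FBS and penicillin/streptomycin.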

[3] = Induction of singlet oxygen generation measured after UV-A irradiation by RNO bleaching assay; assay type: physicochemical
Procedure, shortened: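 Compound (2.2 × 10⁻⁵ M), RNO (4 × 10⁻⁵ M) and imidazole (4 × 10⁻⁵ M) in phosphate buffer pH 7.3 irradiated with increasing UV-A doses. Absorbance read at 440 nm; reported as % RNO bleaching.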

Jurkat [4] = experiment: Induction of apoptosis in human Jurkat cells assessed as reduction in mitochondrial potential at 1 to 2 uM using JC-1 staining measured 24 hrs post 2.5 J/cm'2 irradiation by FACS assay; assay type: functional, cell-based
Procedure, shortened: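 At 24 h after 2.5 J/cm² irradiation with compound at 1 or 2 µM, Jurkat cells were pelleted and resuspended in HBSS with 1 µM JC-1. After 10 min at 37 °C, fluorescence read at 530 and 590 nm by flow cytometry. Mean ± SEM, n=3.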

Escherichia coli = experiment: Induction of DNA damage in Escherichia coli pBR322 DNA measured at 7.5 J/cm'2 UV-A irradiation by neutral agarose electrophoresis
Procedure, shortened: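 pBR322 plasmid (100 ng) in 10 mM phosphate buffer pH 7.2 irradiated at 7.5 J/cm² UV-A with compound at a compound/DNA ratio of 3/1. Aliquots incubated at 37 °C with Fpg or Endo III. Run on 1% agarose in TAE at 70 V for 4 h; supercoiled, open circular and linear bands quantified.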

A549 [5] = experiment: Photocytotoxicity against human A549 cells assessed as growth inhibition at 2.5 J/cm'2 irradiation for 30 mins followed by drug treated for 72 hrs by MTT assay; assay type: functional; conditions: A549, light or radiation study
Procedure, shortened: (§3)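 Cells seeded at 5 × 10³ per well and pre-incubated 24 h. Drug dilutions in HBSS (pH 7.2, from DMSO stock) added for 30 min at 37 °C, then UV-A irradiation at the stated dose. Drug solution then replaced with culture medium and plates incubated 72 h. Viability by MTT; GI50 from concentration series.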

A549 [6] = experiment: Cytotoxicity against human A549 cells assessed as growth inhibition after 72 hrs by MTT assay; assay type: functional; conditions: A549, 72 h; procedure, shortened: as §2
LoVo [7] = experiment: Photocytotoxicity against human LoVo cells assessed as growth inhibition at 2.5 J/cm'2 irradiation for 30 mins followed by drug treated for 72 hrs by MTT assay; assay type: functional; conditions: light or radiation study; procedure, shortened: as §3
MCF7 [8] = experiment: Cytotoxicity against human MCF7 cells assessed as growth inhibition after 72 hrs by MTT assay; assay type: functional; conditions: MCF7, 72 h; procedure, shortened: as §2
Jurkat [9] = experiment: Photocytotoxicity against human Jurkat cells assessed as growth inhibition at 2.5 J/cm'2 irradiation for 30 mins followed by drug treated for 72 hrs by MTT assay; assay type: functional; conditions: light or radiation study; procedure, shortened: as §3
Jurkat [10] = experiment: Induction of apoptosis in human Jurkat cells assessed as reduction in alive cells using Annexin-V and propidium iodide staining at 1 to 2 uM measured 24 hrs post 2.5 J/cm'2 irradiation by flow cytometry analysis; assay type: functional, cell-based
Procedure, shortened: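 Jurkat cells irradiated (2.5 J/cm²) with compound at 1 or 2 µM. After 24 h, co-stained with Annexin V-FITC and PI and analysed by flow cytometry (excitation 488 nm; emission 525 and 585 nm). Mean of three independent experiments.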

Jurkat [11] = experiment: Induction of apoptosis in human Jurkat cells assessed as lysosome death at 1 to 2 uM using acridine orange staining measured 24 hrs post 2.5 J/cm'2 irradiation by flow cytometry; assay type: functional, cell-based
HL-60 [12] = experiment: Photocytotoxicity against human HL60 cells assessed as growth inhibition at 2.5 J/cm'2 irradiation for 30 mins followed by drug treated for 72 hrs by MTT assay; assay type: functional; conditions: HL-60, light or radiation study; procedure, shortened: as §3
A549 [13] = experiment: Photocytotoxicity against human A549 cells assessed as growth inhibition at 3.75 J/cm'2 irradiation for 30 mins followed by drug treated for 72 hrs by MTT assay; assay type: functional; conditions: A549, light or radiation study; procedure, shortened: as §3
MCF7 [14] = experiment: Ratio of angelicin GI50 to compound GI50 for human MCF7 cells assessed as growth inhibition at 3.75 J/cm'2 irradiation for 30 mins followed by drug treated for 72 hrs by MTT assay; assay type: functional; procedure, shortened: as §1
A549 [15] = experiment: Photocytotoxicity against human A549 cells assessed as inhibition of colony formation at 0.0625 to 0.5 uM measured 24 hrs post 2.5 J/cm'2 irradiation after 1 to 2 weeks by optical microscopy; assay type: functional, cell-based
Procedure, shortened: (§4)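 A-549 cells (10 × 10³) plated in dishes. After 24 h, irradiated at 2.5 J/cm² with compound at varying concentrations. Medium replaced, then cultured 1–2 weeks with medium changes every 2–3 days. Stained with crystal violet; colonies of ≥50 cells counted visually. Expressed as % of untreated cells; mean ± SEM of three experiments.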

MCF7 [16] = experiment: Photocytotoxicity against human MCF7 cells assessed as growth inhibition at 3.75 J/cm'2 irradiation for 30 mins followed by drug treated for 72 hrs by MTT assay; assay type: functional; conditions: MCF7, light or radiation study; procedure, shortened: as §3
Jurkat [17] = experiment: Induction of lipid peroxidation in human Jurkat cells at 2 uM measured 24 hrs post 2.5 J/cm'2 irradiation by TBA assay; assay type: functional, cell-based
Procedure, shortened: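 TBA test for TBARS performed on supernatant medium and on cell lysates 24 h post-irradiation. Mean ± SEM of three experiments.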

[18] = Induction of superoxide anion generation measured after UV-A irradiation by NBT reduction assay; assay type: physicochemical
Procedure, shortened: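 Compound (10⁻⁵ M) with nitroblue tetrazolium (1.6 × 10⁻⁴ M) in carbonate buffer pH 10 irradiated with increasing UV-A doses. Absorbance at 560 nm followed as the superoxide read-out.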

Jurkat [19] = experiment: Induction of apoptosis in human Jurkat cells assessed as increase in cleaved caspase 3 level at 1 uM measured 24 hrs post 2.5 J/cm'2 irradiation by Western blot analysis; assay type: functional, cell-based
Procedure, shortened: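 Jurkat cells irradiated (2.5 J/cm²) with compound at 1 µM. At 24 h, cells washed in cold PBS and lysed on ice for 20 min. 20 µg protein run on 8–16% gradient gels and transferred to nitrocellulose. Probed with rabbit anti-caspase-3 and β-actin (1:1000, 2 h), then peroxidase anti-rabbit IgG; ECL detection.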

HL-60 [20] = experiment: Photocytotoxicity against human HL60 cells assessed as growth inhibition at 1.25 J/cm'2 irradiation for 30 mins followed by drug treated for 72 hrs by MTT assay; assay type: functional; conditions: HL-60, light or radiation study; procedure, shortened: as §3
HL-60 [21] = experiment: Cytotoxicity against human HL60 cells assessed as growth inhibition after 72 hrs by MTT assay; assay type: functional; conditions: HL-60, 72 h
Jurkat [22] = experiment: Photocytotoxicity against human Jurkat cells assessed as growth inhibition at 1.25 J/cm'2 irradiation for 30 mins followed by drug treated for 72 hrs by MTT assay; assay type: functional; conditions: light or radiation study; procedure, shortened: as §3
Jurkat [23] = experiment: Induction of apoptosis in human Jurkat cells assessed as ROS production at 1 to 2 uM using HE and DCFDA staining measured 24 hrs post 2.5 J/cm'2 irradiation by FACS assay; assay type: functional, cell-based
LoVo [24] = experiment: Photocytotoxicity against human LoVo cells assessed as growth inhibition at 3.75 J/cm'2 irradiation for 30 mins followed by drug treated for 72 hrs by MTT assay; assay type: functional; conditions: light or radiation study; procedure, shortened: as §3
MCF7 [25] = experiment: Photocytotoxicity against human MCF7 cells assessed as growth inhibition at 2.5 J/cm'2 irradiation for 30 mins followed by drug treated for 72 hrs by MTT assay; assay type: functional; conditions: MCF7, light or radiation study; procedure, shortened: as §3
A549 [26] = experiment: Photocytotoxicity against human A549 cells assessed as inhibition of colony formation at 2.5 J/cm'2 irradiation after 1 to 2 weeks using crystal violet staining by optical microscopy; assay type: functional, cell-based; procedure, shortened: as §4
Jurkat [27] = experiment: Cytotoxicity against human Jurkat cells assessed as growth inhibition after 72 hrs by MTT assay; assay type: functional

For `COc1ccc(-n2ncc3c2ccc2cc(S(=O)(=O)c4ccccc4)c(=O)n(C)c23)cc1`, the “Ratio IC50” value (LoVo [1]) was 12, the GI50 (LoVo [2]) was over 20000 nM and the Activity [3] was “Active”. For the same compound, the Activity (Jurkat [4]) was “Active”, the Activity (Escherichia coli) was “inactive” and the GI50 (A549 [5]) was 270 nM. It also gave a GI50 (A549 [6]) of over 20000 nM, a GI50 (LoVo [7]) of 190 nM and a GI50 (MCF7 [8]) of 9600 nM. For the same compound, the GI50 (Jurkat [9]) was 250 nM, the Activity (Jurkat [10]) was “Active” and the Activity (Jurkat [11]) was “Active”. The GI50 (HL-60 [12]) was 440 nM, the GI50 (A549 [13]) was 80 nM and the “Ratio IC50” value (MCF7 [14]) was 10. The Activity (A549 [15]) was “Dose-dependent effect”, the GI50 (MCF7 [16]) was 140 nM and the Activity (Jurkat [17]) was “Active”. For the same compound, the Activity [18] was “Active”, the Activity (Jurkat [19]) was “Active” and the GI50 (HL-60 [20]) was 610 nM. For the same compound, the GI50 (HL-60 [21]) was over 20000 nM, the GI50 (Jurkat [22]) was 580 nM and the Activity (Jurkat [23]) was “Active”. The GI50 (LoVo [24]) was 90 nM, the GI50 (MCF7 [25]) was 290 nM and the Activity (A549 [26]) was “Dose-dependent effect”. The GI50 (Jurkat [27]) was over 20000 nM.
